# Source: ChEMBL document CHEMBL4346667 (Eur J Med Chem, 2019)
# pIC50, pKd, pKi: −log10 of the molar value. Active and inactive are the calls of the source. The rule behind the calls is not given here.
# Columns and labels:
# L02 = assay: Antiproliferative activity against human HL7702 cells assessed as reduction in cell viability after 48 hrs by MTT assay; assay type: functional, cell-based; settings: L02, 48 h
# How it was run: (§1)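 Cells grown at 37 °C, 5% CO2; HeLa, HepG2, H8, HL7702 in RPMI 1640 + 10% fetal calf serum, others in high-glucose DMEM + 10% fetal calf serum. Log-phase cells seeded at 4000-12000/well by doubling time. Attached cells were given 10-fold dilutions, 100 µM to 10 nM (DMSO 0.1% v/v), for 48 h. MTT (2 mg/mL) 4 h, formazan in DMSO, A492. IC50 from triplicate means.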
# HepG2 = assay: Antiproliferative activity against human HepG2 cells assessed as reduction in cell viability after 48 hrs by MTT assay; assay type: functional, cell-based; settings: HepG2, 48 h; how it was run: as §1
# Tubulin (Sus scrofa) [1] = molecular target: T1, Tubulin (Sus scrofa) (UniProt P02554+P02550); assay: Inhibition of porcine tubulin assembly assessed as tubulin growth inhibition incubated for 30 min by fluorometric analysis; assay type: protein assay
# T1 sequence (P02550 whole entry, looked up): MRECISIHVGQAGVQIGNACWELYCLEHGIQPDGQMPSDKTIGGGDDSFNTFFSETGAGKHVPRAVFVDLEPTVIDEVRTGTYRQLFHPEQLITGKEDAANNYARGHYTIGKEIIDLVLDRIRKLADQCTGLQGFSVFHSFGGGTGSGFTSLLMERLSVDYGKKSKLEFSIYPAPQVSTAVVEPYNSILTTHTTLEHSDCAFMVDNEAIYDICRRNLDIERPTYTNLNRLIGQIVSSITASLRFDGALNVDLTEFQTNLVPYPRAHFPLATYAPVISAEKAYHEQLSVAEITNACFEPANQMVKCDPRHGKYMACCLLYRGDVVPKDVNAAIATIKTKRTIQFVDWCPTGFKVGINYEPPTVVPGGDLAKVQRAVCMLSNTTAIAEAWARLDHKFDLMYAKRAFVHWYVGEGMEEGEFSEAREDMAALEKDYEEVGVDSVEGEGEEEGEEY
# T1 sequence (P02554 whole entry, looked up): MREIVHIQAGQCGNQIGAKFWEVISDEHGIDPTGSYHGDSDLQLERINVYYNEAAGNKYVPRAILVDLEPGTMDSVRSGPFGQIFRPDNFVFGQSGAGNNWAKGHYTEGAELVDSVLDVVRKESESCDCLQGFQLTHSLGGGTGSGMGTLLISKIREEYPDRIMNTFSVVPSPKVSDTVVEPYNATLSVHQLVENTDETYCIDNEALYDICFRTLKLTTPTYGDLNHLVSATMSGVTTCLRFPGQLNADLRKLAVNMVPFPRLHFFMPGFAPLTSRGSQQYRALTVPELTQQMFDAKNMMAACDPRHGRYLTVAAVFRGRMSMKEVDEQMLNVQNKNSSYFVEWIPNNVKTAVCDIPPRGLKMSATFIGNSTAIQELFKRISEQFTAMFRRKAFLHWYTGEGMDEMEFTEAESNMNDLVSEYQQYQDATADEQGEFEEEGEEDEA
# How it was run: (§2)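 This was a centrifugation assay of tubulin assembly. Tubulin was held at 4 °C with 0.9 mM GTP and 6 mM MgCl2, and aggregates were removed at 90000 g for 10 min at 4 °C. Ligands at 0.05–2 µM (1% DMSO) were incubated for 30 min at 37 °C. Supernatants and pellets were diluted 1:5, and tubulin was read fluorometrically (ex 280, em 323) against standards. The 50% inhibitory concentration came from inhibition curves, as the mean of three experiments.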
# HeLa = assay: Antiproliferative activity against human HeLa cells assessed as reduction in cell viability after 48 hrs by MTT assay; assay type: functional, cell-based; how it was run: as §1
# [2] = Antiproliferative activity against human H8 cells assessed as reduction in cell viability after 48 hrs by MTT assay; assay type: functional, cell-based; how it was run: as §1
# A549 = assay: Antiproliferative activity against human A549 cells assessed as reduction in cell viability after 48 hrs by MTT assay; assay type: functional, cell-based; settings: A549, 48 h; how it was run: as §1
# MRC5 = assay: Antiproliferative activity against human MRC5 cells assessed as reduction in cell viability after 48 hrs by MTT assay; assay type: functional, cell-based; settings: MRC5, 48 h; how it was run: as §1
# MCF7 [3] = assay: Antiproliferative activity against human MCF7 cells assessed as reduction in cell viability after 48 hrs by MTT assay; assay type: functional, cell-based; settings: MCF7, 48 h; how it was run: as §1
# HMEC = assay: Antiproliferative activity against human HMEC cells assessed as reduction in cell viability after 48 hrs by MTT assay; assay type: functional, cell-based; how it was run: as §1
# MCF7 [4] = assay: Cell cycle arrest in human MCF7 cells assessed as accumulation of cells at G2/M phase at >=250 nM after 24 hrs by propidium iodide double staining based flow cytometric analysis (reference value: 80%); assay type: functional
# How it was run: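 Log-phase cells seeded in 6-well plates and, once adhered, treated at 10-1000 nM; incubated in cycles of 6 h on/6 h off up to 48 h. Washed in cold PBS, fixed in 70% ethanol at -20 °C for at least 2 days. Stained with PI (50 µg/mL) 30 min on ice in the dark. 10,000 events on FL2-A vs FL2-W; G1/S/G2/M from DNA modelling. At least three repeats.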
# MCF7 [5] = assay: Induction of apoptosis in human MCF7 cells at 250 nM after 48 hrs by Annexin V-FITC/propidium iodide staining-based flow cytometric analysis relative to control (reference value: 11.6%); assay type: functional
# How it was run: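 MCF7 cells were seeded in 6-well plates and exposed after adhering to graded concentrations for 48 h, in cycles of 6 h on and 6 h off. They were then stained with annexin V (1 µg/mL) and PI (0.5 µg/mL) in Ca2+-enriched binding buffer for 15 min in the dark at room temperature. Flow cytometry recorded 10,000 events, FL1 versus FL2. Apoptosis was taken as early plus late stage, with at least 3 repeats.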
# Tubulin = assay: Binding affinity to tubulin (unknown origin) assessed as dissociation constant by SPR analysis; assay type: protein-complex assay, Homo sapiens
# How it was run: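 Tubulin immobilised to about 800 mDeg. Injected at 60 µL/min for 300 s; PBS with 0.5% DMSO as running buffer. Measured at 25 °C, with dilution-corrected peak areas.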
# Tubulin (Homo sapiens) [6] = molecular target: T2, Tubulin (Homo sapiens) (UniProt P68371+Q9H4B7+P0DPH7+P68366+Q13509+Q71U36+P04350+Q3ZCM7+P07437+P68363+Q9BQE3+Q6PEY2+Q13885+Q9BVA1+Q9BUF5); assay: Ratio of Kd for PTOX to Kd for test compound for tubulin (unknown origin) by surface plasmon resonance analysis; assay type: protein-complex assay
# How it was run: (§3)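 SPR binding to immobilised tubulin (up to 800 mDeg) was measured at 25 °C. Compounds were diluted two-fold from 80 to 2.5 µM in PBS with 0.5% DMSO. They were injected at 60 µL/min for 300 s, with PBS containing 0.5% DMSO as running buffer. Kd values came from the titration data.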
# Tubulin (Homo sapiens) [7] = molecular target: T2, Tubulin (Homo sapiens); assay: Ratio of Kd for colchicine to Kd for test compound for tubulin (unknown origin) by surface plasmon resonance analysis; assay type: protein-complex assay; how it was run: as §3
# Tubulin (Sus scrofa) [8] = molecular target: T1, Tubulin (Sus scrofa); assay: Inhibition of porcine tubulin assembly assessed as tubulin growth inhibition at 2 uM incubated for 30 min by fluorometric analysis; assay type: protein assay; how it was run: as §2
# Tubulin (Homo sapiens) [9] = molecular target: T2, Tubulin (Homo sapiens); assay: Inhibition of tubulin polymerization in human HeLa cells assessed as cellular microtubule disorganization and H3 phosphorylation at 500 nM after 24 hrs by immunofluorescence based confocal microscopy; assay type: cell-based
# How it was run: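 HeLa cells on glass coverslips were treated for 24 h at 25, 250 or 500 nM. They were fixed in 4% paraformaldehyde for 1 h and permeabilised with 0.2% Triton X-100 for 20 min. Anti-α-tubulin (1:50 in 2% BSA) was applied for 1 h at RT, then Alexa Fluor 488 anti-rabbit IgG (1:500) for 1 h, then DAPI for 20 min. Cells were imaged by fluorescence and confocal microscopy.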
# [10] = Binding affinity to alpha/beta tubulin complex (unknown origin); set-up: species or system Homo sapiens
# How it was run: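 SPR assay: tubulin immobilized up to 800 mDeg (response units). Ligands were diluted two-fold from 80 µM to 2.5 µM in PBS with 0.5% (v/v) DMSO and injected at 60 µL/min for 300 s. Running buffer was PBS with 0.5% DMSO, at 25°C.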
# Tubulin (Homo sapiens) [11] = molecular target: T2, Tubulin (Homo sapiens); assay: Inhibition of tubulin polymerization in human HeLa cells assessed as contracted and rounded cells with disordered abnormal spindles and chromosomal misalignment at 500 nM after 24 hrs by immunofluorescence based confocal microscopy; assay type: cell-based
# How it was run: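 HeLa cells on glass coverslips were treated for 24 h at 25, 250 or 500 nM. They were fixed in 4% paraformaldehyde for 1 h and permeabilised with 0.2% Triton X-100 for 20 min. Cells were imaged by fluorescence and confocal microscopy.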
SMILES,pIC50 (L02),pIC50 (HepG2),GI50 (Tubulin (Sus scrofa) [1]) [µM],pIC50 (HeLa),pIC50 [2],pIC50 (A549),pIC50 (MRC5),pIC50 (MCF7 [3]),pIC50 (HMEC),Activity (MCF7 [4]) [%],Activity (MCF7 [5]) [%],pKd (Tubulin),Ratio (Tubulin (Homo sapiens) [6]),Ratio (Tubulin (Homo sapiens) [7]),inhibition (Tubulin (Sus scrofa) [8]) [%],inhibition (Tubulin (Homo sapiens) [9]),pKi [10],inhibition (Tubulin (Homo sapiens) [11])
COc1cc([C@@H]2c3cc4c(cc3[C@@H](Nc3ccc5[nH]ncc5c3)[C@H]3COC(=O)[C@H]23)OCO4)cc(OC)c1OC,4.30,6.52,< 0.1,6.70,4.01,6.70,4.22,6.70,4.09,45,60,5.04,2.7,2.2,79,Active,7.22,
COc1cc([C@@H]2c3cc4c(cc3[C@@H](Nc3cccc5[nH]ncc35)[C@H]3COC(=O)[C@H]23)OCO4)cc(OC)c1OC,4.38,5.92,,5.74,4.59,5.59,4.34,5.52,4.22,,,,,,,,7.70,
COc1cc([C@@H]2c3cc4c(cc3[C@@H](Nc3cccc5cccnc35)[C@H]3COC(=O)[C@H]23)OCO4)cc(OC)c1OC,4.43,5.34,,5.57,4.05,5.92,4.31,6.00,4.41,,,,,,,,6.72,
COc1cc([C@@H]2c3cc4c(cc3[C@@H](Nc3ccc5cn[nH]c5c3)[C@H]3COC(=O)[C@H]23)OCO4)cc(OC)c1OC,4.42,5.72,,6.10,4.18,6.00,4.27,6.10,4.28,,,,,,,,7.52,
COc1cc([C@@H]2c3cc4c(cc3[C@@H](Nc3ccc5[nH]ccc5c3)[C@H]3COC(=O)[C@H]23)OCO4)cc(OC)c1OC,4.36,6.05,,6.05,4.53,6.30,4.29,6.40,4.26,,,,,,,,7.00,
COc1cc([C@@H]2c3cc4c(cc3[C@@H](Nc3cccc5[nH]ccc35)[C@H]3COC(=O)[C@H]23)OCO4)cc(OC)c1OC,4.47,5.74,,5.68,4.53,5.62,4.49,5.89,4.19,,,,,,,,7.00,
COc1cc([C@@H]2c3cc4c(cc3[C@@H](Nc3ccc5ncccc5c3)[C@H]3COC(=O)[C@H]23)OCO4)cc(OC)c1OC,4.19,6.10,,6.15,4.10,6.52,4.65,6.22,4.05,,,,,,,,6.96,
COC(=O)Nc1nc2cc(C(=O)c3cccs3)ccc2[nH]1 [NOCODAZOLE],4.87,6.40,,6.52,4.74,6.70,4.82,6.70,4.94,,,,,,,,,Active
COc1cc([C@@H]2c3cc4c(cc3[C@@H](Nc3cccc5cn[nH]c35)[C@H]3COC(=O)[C@H]23)OCO4)cc(OC)c1OC,4.53,5.20,,5.60,4.71,5.27,4.45,5.57,4.36,,,,,,,,6.92,
COc1cc2c(c(OC)c1OC)-c1ccc(OC)c(=O)cc1[C@@H](NC(C)=O)CC2 [COLCHICINE],5.04,5.24,,4.99,5.21,5.01,5.21,4.84,5.09,,,,,,,,6.96,
COc1cc([C@@H]2c3cc4c(cc3[C@@H](Nc3ccc5cccnc5c3)[C@H]3COC(=O)[C@H]23)OCO4)cc(OC)c1OC,4.79,5.39,,5.51,5.03,5.64,4.59,5.85,4.13,,,,,,,,6.92,
COc1cc([C@@H]2c3cc4c(cc3[C@@H](Nc3cccc5cc[nH]c35)[C@H]3COC(=O)[C@H]23)OCO4)cc(OC)c1OC,4.52,5.60,,5.42,4.71,5.66,4.41,5.32,4.34,,,,,,,,7.30,
COc1cc([C@@H]2c3cc4c(cc3[C@H](O)[C@H]3COC(=O)[C@H]23)OCO4)cc(OC)c1OC [PODOFILOX],5.30,5.62,,5.16,5.08,5.59,4.97,5.62,5.25,,,,,,,,6.57,Active
COc1cc([C@@H]2c3cc4c(cc3[C@@H](Nc3cccc5ncccc35)[C@H]3COC(=O)[C@H]23)OCO4)cc(OC)c1OC,4.05,< 4.00,,< 4.00,4.03,< 4.00,4.15,< 4.00,4.10,,,,,,,,7.22,
